Reference: ChEMBL document CHEMBL5705901, “Exploiting selective BCL-2 family inhibitors to dissect cell survival dependencies and define improved strategies for cancer therapy” (Sci Transl Med, 2015)

Columns and labels:
[1] = tested on: OVCAR-5; assay: Antitumor activity against human OVCAR-5 xenografted in iv dosed SCID mouse assessed as tumor growth delay relative to control; type: functional
Outline: (§1)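 Tumor volume-based endpoints. TGD = 100(T/C − 1), where T and C are the median times for the treated and control groups to reach 1 cm3. Groups were five mice for NCI-H747 and OVCAR-5 and eight for NCI-H358. Docetaxel was given intravenously and the test agent orally.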

[2] = Toxicity in iv dosed SCID mouse assessed as body weight loss relative to control; type: organism-based; conditions: in vivo
[3] = tested on: MDA-MB-231; assay: Antitumor activity against LC3 positive human MDA-MB-231 cells xenografted in SCID mouse assessed as maximum tumor growth inhibition at 7.5 mg/kg, iv administered as single dose relative to control; type: functional; conditions: read-out: TGI
Outline: (§2)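 MDA-MB-231 LC3 metastatic breast cancer xenograft, 10 mice per group, with a vehicle control. Dosing: oral agent 25 mg/kg daily for 14 days; docetaxel 7.5 mg/kg iv once; combination gives both regimens. Mean tumor volumes tracked. TGImax = 100(1 − Tv/Cv) from mean treated vs control volumes. TGD = 100(T/C − 1) from median times to reach 1 cm3.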

[4] = tested on: EBC-1; assay: Antitumor activity against human EBC-1 cells xenografted in iv dosed SCID-bg mouse assessed as maximum tumor growth inhibition relative to control; type: functional
[5] = Toxicity in Sprague-Dawley rat assessed as inhibition of granulopoiesis by measuring reduction in neutrophil count at 5 mg/kg, iv administered once and measured on day 6 by microscopic analysis relative to control; type: organism-based; set-up: scale not given: the % may be the effect or the level left; conditions: in vivo, 144 h, time 6 day
Outline: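 Male Sprague-Dawley rats, n = 10 per group: docetaxel 5 mg/kg i.v. once, or oral inhibitor daily for 5 days (30, 50 or 7 mg/kg depending on agent), alone or combined with docetaxel, against vehicles. Total neutrophil and platelet counts in blood collected on day 6; Tukey-Kramer test versus vehicle.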

[6] = tested on: NCI-H1650; assay: Antitumor activity against human NCI-H1650 cells xenografted in SCID-bg mouse assessed as maximum tumor growth inhibition at 7.5 mg/kg, iv administered as single dose relative to control; type: functional; conditions: read-out: TGI
Outline: (§3)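 NCI-H1650 NSCLC xenografts, ten mice per group. Arms: vehicle; docetaxel iv once at 7.5 mg/kg; oral agent daily for 14 days at 25 mg/kg; and the two combined. TGImax = 100(1 − Tv/Cv) from mean volumes. TGD = 100(T/C − 1) from median times to reach 1 cm3.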

[7] = tested on: NCI-H747; assay: Antitumor activity against human NCI-H747 cells xenografted in iv dosed SCID-bg mouse assessed as tumor growth delay relative to control; type: functional; outline: as §1
[8] = tested on: NCI-H747; assay: Antitumor activity against human NCI-H747 cells xenografted in iv dosed SCID-bg mouse assessed as maximum tumor growth inhibition relative to control; type: functional
[9] = Toxicity in iv dosed SCID mouse assessed as tolerance; type: organism-based; conditions: in vivo
[10] = tested on: A549; assay: Antitumor activity against 3 times passaged human A549 cells xenografted in iv dosed SCID mouse assessed as tumor growth delay relative to control; type: functional
[11] = Toxicity in iv dosed SCID-bg mouse assessed as body weight loss relative to control; type: organism-based; conditions: in vivo
[12] = tested on: A549; assay: Antitumor activity against 3 times passaged human A549 cells xenografted in iv dosed SCID mouse assessed as maximum tumor growth inhibition relative to control; type: functional
[13] = tested on: MDA-MB-231; assay: Antitumor activity against LC3 positive human MDA-MB-231 cells xenografted in SCID mouse assessed as tumor growth delay at 7.5 mg/kg, iv administered as single dose relative to control; type: functional; outline: as §2
[14] = Toxicity in iv dosed SCID-bg mouse assessed as tolerance; type: organism-based; conditions: in vivo
[15] = tested on: NCI-H358; assay: Antitumor activity against human NCI-H358 cells xenografted in iv dosed SCID mouse assessed as tumor growth delay relative to control; type: functional; outline: as §1
[16] = tested on: OVCAR-5; assay: Antitumor activity against human OVCAR-5 xenografted in iv dosed SCID mouse assessed as maximum tumor growth inhibition relative to control; type: functional
[17] = tested on: NCI-H358; assay: Antitumor activity against human NCI-H358 cells xenografted in iv dosed SCID mouse assessed as maximum tumor growth inhibition relative to control; type: functional
[18] = tested on: NCI-H1650; assay: Antitumor activity against human NCI-H1650 cells xenografted in SCID-bg mouse assessed as tumor growth delay at 7.5 mg/kg, iv administered as single dose relative to control; type: functional; outline: as §3
[19] = tested on: EBC-1; assay: Antitumor activity against human EBC-1 cells xenografted in iv dosed SCID-bg mouse assessed as tumor growth delay relative to control; type: functional

CC(=O)O[C@@]12CO[C@@H]1C[C@H](O)[C@@]1(C)C(=O)[C@H](O)C3=C(C)[C@@H](OC(=O)[C@H](O)[C@@H](NC(=O)OC(C)(C)C)c4ccccc4)C[C@@](O)([C@@H](OC(=O)c4ccccc4)[C@H]21)C3(C)C [DOCETAXEL ANHYDROUS]
Activity [1]: 54% | Activity [2]: < 9% | inhibition in vivo at 7.5 mg/kg [3]: 73% | TGI [4]: 76% | Activity [5]: 61% | inhibition in vivo at 7.5 mg/kg [6]: 82% | Activity [7]: 113% | TGI [8]: 52% | Activity [9]: Non-Toxic | Activity [10]: 108% | Activity [11]: < 9% | TGI [12]: 71% | Activity [13]: 82% | Activity [14]: Non-Toxic | Activity [15]: 47% | TGI [16]: 39% | TGI [17]: 58% | Activity [18]: 52% | Activity [19]: 44%
